The values that follow come from ChEMBL document CHEMBL4196202, “Discovery and Structure-Based Optimization of Benzimidazole-Derived Activators of SOS1-Mediated Nucleotide Exchange on RAS” (J Med Chem, 2018).

pEC50, pKd: −log10 of the molar value. Values after ≈ are worked out from the molar mass of the structure shown. Active and inactive are the calls of the source. The calls are words filed in the database; no cut-off is given here.

The target of data set [1] is T1, Son of sevenless homolog 1 (Homo sapiens, UniProt Q07889).
T1 sequence (Q07889 whole entry): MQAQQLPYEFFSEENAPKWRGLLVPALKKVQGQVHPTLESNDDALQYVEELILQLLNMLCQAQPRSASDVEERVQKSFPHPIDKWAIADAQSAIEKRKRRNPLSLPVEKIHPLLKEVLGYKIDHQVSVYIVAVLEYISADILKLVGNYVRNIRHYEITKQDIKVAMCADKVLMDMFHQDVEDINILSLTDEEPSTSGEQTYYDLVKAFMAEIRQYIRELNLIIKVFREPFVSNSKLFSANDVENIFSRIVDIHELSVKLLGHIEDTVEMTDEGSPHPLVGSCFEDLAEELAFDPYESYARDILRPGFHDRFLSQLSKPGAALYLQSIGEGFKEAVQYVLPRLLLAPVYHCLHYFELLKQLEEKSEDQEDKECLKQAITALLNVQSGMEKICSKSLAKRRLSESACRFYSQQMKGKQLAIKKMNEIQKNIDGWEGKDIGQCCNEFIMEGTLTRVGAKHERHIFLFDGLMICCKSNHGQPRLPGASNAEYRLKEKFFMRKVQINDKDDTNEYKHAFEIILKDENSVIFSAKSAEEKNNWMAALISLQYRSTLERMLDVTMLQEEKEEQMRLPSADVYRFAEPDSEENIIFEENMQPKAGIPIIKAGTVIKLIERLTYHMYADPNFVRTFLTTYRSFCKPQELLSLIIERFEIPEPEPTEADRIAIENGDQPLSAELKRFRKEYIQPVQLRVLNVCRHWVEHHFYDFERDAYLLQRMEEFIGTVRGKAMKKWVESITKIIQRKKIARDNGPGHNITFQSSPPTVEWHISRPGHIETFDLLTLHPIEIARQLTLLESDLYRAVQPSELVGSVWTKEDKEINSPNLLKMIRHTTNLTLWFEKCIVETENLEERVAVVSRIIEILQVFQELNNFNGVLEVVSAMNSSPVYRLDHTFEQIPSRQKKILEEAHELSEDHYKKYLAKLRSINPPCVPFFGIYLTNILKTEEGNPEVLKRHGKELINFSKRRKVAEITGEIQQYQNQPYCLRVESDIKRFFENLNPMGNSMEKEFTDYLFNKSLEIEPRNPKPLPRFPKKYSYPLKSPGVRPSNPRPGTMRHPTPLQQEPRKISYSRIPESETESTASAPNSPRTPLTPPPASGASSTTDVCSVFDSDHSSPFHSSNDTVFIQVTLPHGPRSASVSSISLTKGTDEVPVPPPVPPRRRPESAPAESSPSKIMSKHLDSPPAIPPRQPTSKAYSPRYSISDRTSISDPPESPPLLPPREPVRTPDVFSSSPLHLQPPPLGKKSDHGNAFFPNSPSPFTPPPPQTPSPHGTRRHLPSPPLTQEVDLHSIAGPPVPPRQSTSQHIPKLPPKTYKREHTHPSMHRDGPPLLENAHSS
In words: Binding affinity to human recombinant N-terminal His6-tagged SOS1 (564 to 1049 residues) expressed in BL21-RIL Escherichia coli by fluorescent probe S1 based fluorescence polarization anisotrophy saturation binding assay. An outline of the steps: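 SOS1cat (aa 564–1049) was titrated in a 12-point, 2-fold series from 10 μM top against 50 nM fluorescein-labeled probe. Buffer was 20 mM Tris-HCl pH 7.5, 50 mM NaCl, 1 mM magnesium chloride, with 20 min at room temperature in the dark. Anisotropy was read and Kd reported as mean ± SD of at least three independent experiments.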

Data set [2] has as its target T2, Son of sevenless homolog 1 (Homo sapiens) (UniProt Q07889).
T2 sequence (whole entry): T1 sequence (Q07889 whole entry)
As to the kind of experiment: Biphasic activity at of SOS1 in human HeLa cells expressing wild type KRAS assessed as induction of ERK1/2 T202/Y204 phosphorylation at 1.5 to 100 uM (lower range) incubated for 30 mins by In-cell Western assay. In kind it is cell-based.

Data set [3] concerns the target T2, Son of sevenless homolog 1 (Homo sapiens). As to the kind of experiment: Activation of SOS1 in human NCI-H727 cells expressing KRAS G12V mutant assessed as induction of ERK1/2 T202/Y204 phosphorylation at 1.5 to 100 uM (higher range) incubated for 30 mins by In-cell Western assay. It counts as cell-based.
For data set [4] the target is unchanged. In words: Activation of SOS1 in human HeLa cells expressing wild type KRAS assessed as increase in RAS-GTP levels at 10 to 30 uM incubated for 10 mins by active RAS pull-down assay. It counts as cell-based. An outline of the steps: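 HeLa cells, STR-authenticated and mycoplasma-negative, were passaged at least twice after thaw (25 passages maximum). They were seeded to reach 70% confluency after 24 h, then treated. Active RAS-GTP was captured by RAF1-RBD pull-down and detected by SDS-PAGE and western blot with a pan-RAS antibody and a fluorescent secondary, read on an Odyssey imager. Total RAS and α-tubulin in the input served as loading controls.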

For data set [5] the target is unchanged. In words: Biphasic activity at of SOS1 in human HeLa cells expressing wild type KRAS assessed as reduction in ERK1/2 T202/Y204 phosphorylation at 1.5 to 100 uM (higher range) incubated for 30 mins by In-cell Western assay. In kind it is cell-based.
For data set [6] the target is unchanged. As to the kind of experiment: Activation of SOS1 in human HeLa cells expressing wild type KRAS assessed as induction of ERK1/2 T202/Y204 phosphorylation at 1.5 to 100 uM incubated for 30 mins by In-cell Western assay.
Data set [7] concerns the target T1, Son of sevenless homolog 1. In words: Binding affinity to human recombinant N-terminal His6-tagged SOS1 (564 to 1049 residues) expressed in BL21-RIL Escherichia coli by fluorescent probe S2 based fluorescence polarization anisotrophy saturation binding assay.
In data set [8] the target is T1, Son of sevenless homolog 1. In words: Activation of SOS1 in human HeLa cells expressing wild type KRAS assessed as induction of ERK1/2 T202/Y204 phosphorylation incubated for 30 mins by In-cell Western assay. It counts as cell-based.
In data set [9] the target is T2, Son of sevenless homolog 1 (Homo sapiens). In words: Activation of SOS1 in human NCI-H727 cells expressing KRAS G12V mutant assessed as induction of ERK1/2 T202/Y204 phosphorylation at 1.5 to 100 uM (lower range) incubated for 30 mins by In-cell Western assay. In kind it is cell-based.
Data set [10] addresses Son of sevenless homolog 1 (Homo sapiens, UniProt Q07889). In words: Activation of SOS1 in human NCI-H727 cells expressing KRAS G12V mutant assessed as induction of ERK1/2 T202/Y204 phosphorylation incubated for 30 mins by In-cell Western assay. In kind it is cell-based.
For data set [11], the target named is T2, Son of sevenless homolog 1 (Homo sapiens). As to the kind of experiment: Activation of SOS1 in human HeLa cells expressing wild type KRAS assessed as increase in RAS-GTP levels at 0.3 to 30 uM incubated for 10 mins by active RAS pull-down assay. It counts as cell-based. An outline of the steps:
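HeLa cells seeded to reach 70% confluency after 24 h, then treated. RAS-GTP was captured by a RAF1-RBD active RAS pull-down kit, resolved by SDS-PAGE, blotted to PVDF and probed with pan-RAS antibody. Total RAS and α-tubulin inputs served as loading controls. Detection was by fluorescent secondary antibody on an Odyssey imager.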

For data set [12], the target named is T1, Son of sevenless homolog 1. As to the kind of experiment: Binding affinity to human recombinant N-terminal His6-tagged SOS1 (564 to 1049 residues) expressed in BL21-RIL Escherichia coli by fluorescent probe S3 based fluorescence polarization anisotrophy saturation binding assay. Put shortly:
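SOS1cat (aa 564–1049) was titrated in a 16-point, 3-fold series from 10 μM top against 50 nM fluorescein probe S3. Buffer was 20 mM Tris-HCl pH 7.5, 50 mM NaCl, 1 mM magnesium chloride. Fluorescence anisotropy was read and Kd reported as mean ± SD of at least three independent experiments.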

A short description of data set [13]: Aqueous solubility in pH 6.8 buffer at 1 mg/mL by HPLC/DAD-UV assay. In kind it is physicochemical. An outline of the steps: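 Solid compound was dispensed at 1 mg/mL into McIlvaine buffer pH 6.8, with a reference dissolved in acetonitrile/water 1:1 (v/v). Dissolved concentration was quantified by HPLC-DAD-UV. Single experiment.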

Take `CCc1ccccc1-c1cc(Cl)cc2c1nc(N1CCNCC1)n2Cc1cc(C)c(F)c(C)c1`: the pKd in data set [1] was 6.68.
For the molecule `Cc1cc(Cn2c(N3CCNCC3)nc3c(N4CCN(C)CC4)cc(Cl)cc32)cc(C)c1F`, the result in data set [2], in data set [3], in data set [4], in data set [5] and in [6] was Active.
For the molecule `Cc1cc(Cn2c(N3CCNCC3)nc3c(-c4ccccc4C4CCC4)cc(Cl)cc32)cc(C)c1F`, the pKd in [1] was 6.36.
On to `Cc1ncncc1-c1cc(Cl)cc2c1nc(N1CC3(CNC3)C1)n2Cc1ccc(F)cc1`, for which the result in data set [2], in data set [9] and in [11] was Active. Further, in data set [7], the negative logarithm of the Kd (pKd) was 6.74. Moreover, the pEC50 is 4.48 in [8] and 4.37 in data set [10]. For the same molecule, the result in [3] and in data set [5] was inactive.
Take `Cc1cc(Cn2c(N3CCNCC3)nc3c(-c4ccccc4)cc(Cl)cc32)cc(C)c1F`: the negative logarithm of the Kd (pKd) in data set [1] was 6.57.
Turning to `Cc1cc(Cn2c(N3CCNCC3)nc3c(-c4ccc(C(F)(F)F)cc4)cc(Cl)cc32)cc(C)c1F`, in [1], the pKd is 5.98.
As to `Cc1cc(Cn2c(N3CC4(CNC4)C3)nc3c(-c4ccccc4Cl)cc(Cl)cc32)cc(C)c1F`, the result in [2], in [9], in data set [3] and in data set [5] was Active. Further, the pEC50 in [8] is 4.85; in [10] it was 4.71. Also, the pKd in [12] was 7.92.
As for `Cc1cc(Cn2c(N3CCNCC3)nc3c(-c4ccccc4Cl)cc(Cl)cc32)cc(C)c1F`, the result in data set [2], in data set [9] and in data set [5] was Active. Also, the negative-log EC50 (pEC50) in [8] is 4.96; in [10] it was 4.43. For the same molecule, the result in data set [3] was inactive. Besides, the pKd in data set [1] was 6.92.
Turning to `Cc1cc(Cn2c(N3CCNCC3)nc3c(-c4cccnc4)cc(Cl)cc32)cc(C)c1F`, the negative-log Kd (pKd) in data set [1] was 6.48.
For the molecule `Cc1cc(Cn2c(N3CCNCC3)nc3c(-c4cccc(C(F)(F)F)c4)cc(Cl)cc32)cc(C)c1F`, the negative logarithm of the Kd (pKd) in data set [1] is 6.17.
Still for that read-out and setting: then `Cc1cc(Cn2c(N3CCNCC3)nc3c(N4CCC(N)CC4)cc(Cl)cc32)cc(C)c1F`, with 6.62.
`Cc1cc(Cn2c(N3CC4(CNC4)C3)nc3c(-c4c(C)n[nH]c4C)cc(Cl)cc32)cc(C)c1F`: the outcome in data set [2], in [9], in [3] and in data set [5] was Active. For the same molecule, the pEC50 was 4.85 in data set [8] and 4.68 in data set [10]. Besides, the pKd in [12] is 8.05.
With `Cc1cc(Cn2c(N3CCNCC3)nc3c(-c4ccccc4C(C)C)cc(Cl)cc32)cc(C)c1F`, in data set [1], the pKd was 6.41.
For the molecule `Cc1nc(N)ncc1-c1cc(Cl)cc2c1nc(N1CC3(CNC3)C1)n2Cc1ccc(F)cc1`, the outcome in data set [2], in [9] and in data set [5] was Active. In addition, the pEC50 was 4.85 in [8] and 4.56 in data set [10]. Further, the outcome in data set [3] was inactive. In addition, the pKd in [12] is 7.44.
Turning to `Cc1cc(Cn2c(N3CCNCC3)nc3c(-c4ccccc4C(F)(F)F)cc(Cl)cc32)cc(C)c1F`, in data set [1], the pKd was 6.82.
Regarding `Cc1cc(Cn2c(N3CCNCC3)nc3c(-c4cncnc4C)cc(Cl)cc32)cc(C)c1F`, the result in data set [2], in data set [9], in [3], in data set [5] and in [11] was Active. Moreover, the negative-log Kd (pKd) in data set [7] was 6.96. The pEC50 is 4.99 in data set [8] and 4.84 in data set [10].
Consider `Cc1cc(Cn2c(N3CCNCC3)nc3c(C4=CCNCC4)cc(Cl)cc32)cc(C)c1F`, for which, in data set [1], the pKd is 6.60.
Consider `Cc1cc(Cn2c(N3CC4(CNC4)C3)nc3c(-c4cnc(N)nc4C)cc(Cl)cc32)cc(C)c1F`, for which the result in data set [2], in data set [9], in data set [3] and in data set [5] was Active. In addition, the pEC50 is 5.11 in [8] and 4.87 in data set [10]. The negative logarithm of the Kd (pKd) in data set [12] was 7.92.
Take `Cc1cc(Cn2c(N3CC4(CNC4)C3)nc3c(-c4cncnc4C)cc(Cl)cc32)cc(C)c1F`: the outcome in data set [2], in [9], in [3], in data set [5] and in data set [11] was Active. Besides, the values for the pEC50 in data set [8] and in [10] were 4.94 and 4.80, respectively. Besides, in [13], the solubility was found to be 3 µg/mL (≈ 6.29 µM). In addition, the negative logarithm of the Kd (pKd) in [12] is 7.80.
On to `Cc1cc(Cn2c(N3CCNCC3)nc3ccc(Cl)cc32)cc(C)c1F`, for which the result in data set [2], in data set [9], in data set [3] and in [5] was Active. Moreover, the negative logarithm of the EC50 (pEC50) in data set [8] is 4.84; in data set [10] it was 4.67. In data set [1], the pKd is 6.34.
